Assays:
[1] = Drug uptake in human HNT1 cells at 3.2 uM incubated for 30 mins in serum free medium followed by […] in compound-free medium by inverted fluorescence microscopic analysis; assay type: ADME, cell-based; conditions: hnt1, 0.5 h
Summary of the method: (§1)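 Confluent HNT1 cultures (passage 116) given 3.2 μM PS for 30 min in serum-free medium, then 5 h in serum-containing medium with PS, then 15 h chase in serum medium without PS. Fluorescence recorded at 100X with varied camera exposures and quantified digitally; pixel signal normalized to time and cell number.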

UMUC3 [2] = assay: Photodynamic antitumor activity against human UMUC3 cells xenografted in SCID mouse assessed as tumor retention at 0.47 micromol/kg, iv pretreated with compound followed by light irradiation at a dose of 135 J/cm2 and 75 mW/cm2 measured at day 60 post dose relative to control; assay type: functional; conditions: dose 0.47 µmol/kg; time 60 day
Summary of the method: (§2)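 UMUC3-bearing female SCID mice given iv PS in 1% Tween80/5% dextrose. Mice restrained and tumors irradiated at 665 nm, 135 J/cm² over 30 min at 75 mW/cm², at the time of maximal tumor uptake. Tumor regrowth measured daily for 60 days; mice euthanized above 400 mm³. Cure plotted as survival curves and compared by log-rank (Mantel-Cox) test.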

[3] = Drug uptake in liver of iv dosed SCID mouse xenografted with UMUC3 cells by fluorescence imaging analysis; conditions: in vivo
[4] = Drug uptake in tumor of SCID mouse xenografted with human UMUC3 cells assessed as drug accumulation at 0.47 micromol/kg, iv pretreated with compound followed by light irradiation at a dose of 135 J/cm2 and 75 mW/cm2 measured after 6 hrs by IVIS analysis; assay type: ADME, organism-based, Neoplasm; conditions: in vivo, dose 0.47 µmol/kg
Summary of the method: (§3)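 Female SCID mice with UMUC3 flank/shoulder tumors, 3 per group. PS in 1% Tween80/5% dextrose given iv at 0.47, 0.25 or 0.125 μmol/kg. Whole-body fluorescence imaging by IVIS at several times after injection; average radiant efficiency measured in tumor, liver and skin.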

[5] = Drug uptake in human HNT1 cells at 3.2 uM incubated for 30 mins in DMEM media with 10% FBS followed by […] in compound-free medium by inverted fluorescence microscopic analysis; assay type: ADME, cell-based; conditions: hnt1, 0.5 h, in the assay text read “in serum-free medium” for “in DMEM media with 10% FBS”; summary of the method: as §1
[6] = Drug uptake in tumor of iv dosed SCID mouse xenografted with human UMUC3 cells by fluorescence imaging analysis; assay type: ADME, organism-based, Neoplasm; conditions: in vivo
[7] = Drug uptake in tumor of iv dosed SCID mouse xenografted with UMUC3 cells by fluorescence imaging analysis; conditions: in vivo
[8] = Drug uptake in liver of iv dosed SCID mouse xenografted with human UMUC3 cells by fluorescence imaging analysis; assay type: ADME, organism-based; conditions: in vivo
[9] = Drug uptake in liver of SCID mouse xenografted with human UMUC3 cells at 0.125 micromol/kg, iv pretreated with compound followed by light irradiation at a dose of 135 J/cm2 and 75 mW/cm2 measured after 2 to 24 hrs by IVIS analysis; assay type: ADME, organism-based; conditions: in vivo, time 2-24 hrs, dose 0.125 µmol/kg; summary of the method: as §3
[10] = Drug uptake in skin of iv dosed SCID mouse xenografted with human UMUC3 cells by fluorescence imaging analysis; assay type: ADME, organism-based, Skin of body; conditions: in vivo
[11] = Drug uptake in human FaDu clone 49 cells assessed as increase in drug retention at 1.6 uM in RPMI medium with 10% FBS followed by 48 hrs chase period by inverted fluorescence microscopic analysis
[12] = Drug uptake in tumor of SCID mouse xenografted with human FaDu cells at 0.47 to 0.125 micromol/kg, iv pretreated with compound followed by light irradiation at a dose of 135 J/cm2 and 75 mW/cm2 and measured at 24 hrs by IVIS analysis; assay type: ADME, organism-based, Neoplasm; conditions: in vivo, dose 0.47-0.125 µmol/kg
Summary of the method: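 Female SCID mice bearing FaDu tumors 4–5 mm in diameter, 3 per group. PS in 1% Tween80/5% dextrose given iv at 0.47, 0.25 or 0.125 μmol/kg. IVIS whole-body fluorescence imaged at several time points; average radiant efficiency measured in tumor, liver and skin.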

HN-85-1-3 = assay: Photodynamic therapy in human HN-85-1-3 cells assessed as induction of STAT3 cross-linking treated with compound followed by diode laser irradiation at 3 J/cm2 by immunoblot analysis; assay type: functional, cell-based
Summary of the method: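 Primary HN-85-1-3 tumor epithelial cells loaded with graded PS doses; uptake quantified by fluorescence before light. Dishes irradiated at 37°C with 665 nm diode laser, 6 mW/cm², 3 J/cm² total. Cells lysed in RIPA immediately after light; STAT3 crosslinking and EGFR analysed by SDS-PAGE immunoblot.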

FaDu = assay: Photodynamic antitumor activity against human FaDu cells xenografted in SCID mouse assessed as cure rate at 0.25 micromol/kg, iv pretreated with compound followed by light irradiation at a dose of 135 J/cm2 and 75 mW/cm2 measured after 60 days post dose relative to control; assay type: functional; conditions: dose 0.25 µmol/kg; time 60 day
Summary of the method: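 FaDu-bearing female SCID mice (5 per group per experiment) given iv PS at 0.47, 0.25 or 0.125 μmol/kg in Tween80/dextrose. Tumors irradiated 24 h post-injection at 665 nm, 135 J/cm², 75 mW/cm². Tumor growth measured daily for 60 days, with euthanasia above 400 mm³. Cure taken as tumor-free at day 60; survival analysed by log-rank test.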

UMUC3 [13] = assay: Photodynamic antitumor activity against human UMUC3 cells xenografted in SCID mouse assessed as tumor retention at 0.25 micromol/kg, iv pretreated with compound followed by light irradiation at a dose of 135 J/cm2 and 75 mW/cm2 measured at day 60 post dose relative to control; assay type: functional; conditions: dose 0.25 µmol/kg; time 60 day; summary of the method: as §2

Drug uptake [1]: Active
Drug uptake [3]: Active
Drug uptake [4]: Active
Drug uptake [5]: Active
Drug uptake [6]: Active
Drug uptake [7]: Active
Drug uptake [8]: Active
Drug uptake [9]: Active
Drug uptake [10]: Active
Drug uptake [11]: Active
Drug uptake [12]: Active
SMILES: CCC1=C(C)c2cc3[nH]c(cc4nc(c5c6[nH]c(cc1n2)c(C)c6C(=O)C5)[C@@H](CCC(=O)OC)[C@@H]4C)c(C)c3C(C)OCc1cccc(C#Cc2cccc(Nc3ncnc4cc(OCCOC)c(OCCOC)cc34)c2)c1 (stereo not given in full)
Activity (UMUC3 [2]): 74%
Activity (HN-85-1-3): Dose-dependent effect
Activity (FaDu): 80%
Activity (UMUC3 [13]): 50%
